The structures appear in SMILES notation. Calls of active or inactive are those of the source. The calls are words filed in the database; no cut-off is given here. Bounds are passed on as bounds.

One assay concerns Eimeria acervulina. Kind of assay: Anticoccidial activity in chicken against Eimeria acervulina. It is filed as functional. Set-up: Reduction: concentration or dose not given beside the values. The method, boiled down: (§1)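 3-Day-old chicks infected separately with E. tenella or E. acervulina; test compound given mixed in the feed at the stated rates. Activity was scored as percent suppression of oocyst production versus infected, unmedicated controls. Toxicity was judged from average weight gain relative to uninfected controls.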

Another assay concerns Eimeria tenella. The assay can be described thus: Anticoccidial activity in chicken against E. tenella. It is filed as functional. Set-up: Reduction: concentration or dose not given beside the values. The method, boiled down:
as §1

For assay [1], the species on record is Gallus gallus. The assay can be described thus: The compound was tested for anti-coccidial activity in chicken against E. acervulina; Inactive. In kind it is functional, organism-based. The gist of the method: as §1
For assay [2], the species on record is Gallus gallus. The assay can be described thus: The compound was tested for anti-coccidial activity in chicken against E. acervulina (DP-761) measured at dose 125(ppm in diet). In kind it is functional.
The species entered for assay [3] is Gallus gallus. The assay can be described thus: The compound was tested for anti-coccidial activity in chicken against E. praecox(DP-785) measured at dose 125(ppm in diet). In kind it is functional.
For assay [4], the species on record is Gallus gallus. Kind of assay: The compound was tested for anti-coccidial activity in chicken against E. tenella(DP-761) measured at dose 125(ppm in diet). In kind it is functional.
Assay [5] is filed under the species Gallus gallus. Kind of assay: The compound was tested for anti-coccidial activity in chicken against E. hagani(DP-786) measured at dose 125(ppm in diet). It is filed as functional.
Assay [6] is filed under the species Gallus gallus. The assay can be described thus: The compound was tested for anti-coccidial activity in chicken against E. maxima(DP-776) measured at dose 125(ppm in diet). In kind it is functional.
For assay [7], the species on record is Gallus gallus. The assay can be described thus: The compound was tested for anti-coccidial activity in chicken against E. brunetti (FS-103) measured at dose 125(ppm in diet). In kind it is functional.
The species named for assay [8] is Gallus gallus. Kind of assay: The compound was tested for anti-coccidial activity in chicken against E. mitis(LS-84) measured at dose 125(ppm in diet). It is filed as functional.
Assay [9] is filed under the species Gallus gallus. Kind of assay: The compound was tested for anti-coccidial activity in chicken against Eimeria acervulina (DP-761) measured at dose 100 (ppm in diet). In kind it is functional.
For assay [10], the species on record is Gallus gallus. Kind of assay: The compound was tested for anti-coccidial activity in chicken against Eimeria mitis (LS-84) measured at dose 100 (ppm in diet). It is filed as functional.
For assay [11], the species on record is Gallus gallus. Kind of assay: The compound was tested for anti-coccidial activity in chicken against Eimeria maxima (DP-776) measured at dose 100 (ppm in diet). It is filed as functional.
The species named for assay [12] is Gallus gallus. Kind of assay: The compound was tested for anti-coccidial activity in chicken against Eimeria hagani (DP-786) measured at dose 100 (ppm in diet). In kind it is functional.
Assay [13] is filed under the species Gallus gallus. Kind of assay: The compound was tested for anti-coccidial activity in chicken against Eimeria brunetti (FS-103) measured at dose 100 (ppm in diet). It is filed as functional.
Assay [14] is filed under the species Gallus gallus. Kind of assay: The compound was tested for anti-coccidial activity in chicken against Eimeria tenella (DP-761) measured at dose 100 (ppm in diet). In kind it is functional. The method, boiled down:
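Test article mixed into the feed at the stated rates and given to 3-day-old chicks infected with […]. Each Eimeria species was inoculated separately. Activity was scored as percent suppression of oocyst output relative to infected, unmedicated controls. Toxicity was judged from average weight gain relative to uninfected controls.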

For assay [15], the species on record is Gallus gallus. Kind of assay: The compound was tested for anti-coccidial activity in chicken against Eimeria praecox (DP-785) measured at dose 100 (ppm in diet). It is filed as functional.
The species entered for assay [16] is Gallus gallus. The assay can be described thus: The compound was tested for anti-coccidial activity in chicken against E. hagani(DP-786) measured at dose 33(ppm in diet). In kind it is functional.
Assay [17] is filed under the species Gallus gallus. The assay can be described thus: The compound was tested for anti-coccidial activity in chicken against E. acervulina (DP-761) measured at dose 33(ppm in diet). In kind it is functional.
The species named for assay [18] is Gallus gallus. The assay can be described thus: The compound was tested for anti-coccidial activity in chicken against E. praecox(DP-785) measured at dose 33(ppm in diet). In kind it is functional.
Assay [19] is filed under the species Gallus gallus. The assay can be described thus: The compound was tested for anti-coccidial activity in chicken against E. maxima(DP-776) measured at dose 33(ppm in diet). In kind it is functional.
Assay [20] is filed under the species Gallus gallus. Kind of assay: The compound was tested for anti-coccidial activity in chicken against E. tenella(DP-761) measured at dose 33(ppm in diet). It is filed as functional.
The species entered for assay [21] is Gallus gallus. The assay can be described thus: The compound was tested for anti-coccidial activity in chicken against E. brunetti (FS-103) measured at dose 33(ppm in diet). In kind it is functional.
For assay [22], the species on record is Gallus gallus. Kind of assay: The compound was tested for anti-coccidial activity in chicken against E. mitis(LS-84) measured at dose 33(ppm in diet). In kind it is functional.
For assay [23], the species on record is Gallus gallus. Kind of assay: The compound was tested for anti-coccidial activity in chicken against Eimeria mitis (LS-84) measured at dose 60 (ppm in diet). It is filed as functional.
For assay [24], the species on record is Gallus gallus. The assay can be described thus: The compound was tested for anti-coccidial activity in chicken against Eimeria praecox (DP-785) measured at dose 60 (ppm in diet). In kind it is functional.
Assay [25] is filed under the species Gallus gallus. Kind of assay: The compound was tested for anti-coccidial activity in chicken against Eimeria maxima (DP-776) measured at dose 60 (ppm in diet). It is filed as functional.
The species entered for assay [26] is Gallus gallus. Kind of assay: The compound was tested for anti-coccidial activity in chicken against Eimeria hagani (DP-786) measured at dose 60 (ppm in diet). In kind it is functional.
Assay [27] is filed under the species Gallus gallus. The assay can be described thus: The compound was tested for anti-coccidial activity in chicken against Eimeria brunetti (FS-103) measured at dose 60 (ppm in diet). In kind it is functional.

On to `NC(=O)c1nnn(Cc2cc(Cl)c(C(=O)c3ccc(Br)cc3)c(Cl)c2)c1N`, for which the Reduction is 80% in the assay on Eimeria acervulina and 90% with Eimeria tenella.
In the case of `NC(=O)c1nnn(Cc2cc(Cl)c(C(=O)c3cc(Cl)cc(Cl)c3)c(Cl)c2)c1N`, the Reduction in the assay on Eimeria acervulina and with Eimeria tenella was greater than 99% each time.
Regarding `NC(=O)c1nnn(Cc2cc(Cl)c(C(=O)c3ccc(F)cc3)c(Cl)c2)c1N`, the Reduction with Eimeria acervulina and in the assay with Eimeria tenella was 90% each time.
Take `NC(=O)c1nnn(Cc2ccc(C(=O)c3c(Cl)cccc3Cl)cc2)c1N`: the MED with Eimeria acervulina and in the assay on Eimeria tenella was greater than 250 ppm each time.
As for `NC(=O)c1ncn(Cc2ccc(Cl)c(Cl)c2)c1N`, the Reduction with Eimeria acervulina and in the assay with Eimeria tenella was greater than 99% in each case.
For `NC(=O)c1nnn(Cc2cccc(C(=O)c3ccc(Cl)cc3)c2)c1N`, the Reduction in the assay with Eimeria acervulina came to 90%. Further, in the assay on Eimeria tenella, the MED is greater than 500 ppm.
Taken in the same sequence, the figures for `NC(=O)c1nnn(Cc2ccc(C(=O)c3ccc(Cl)cc3)c(Cl)c2)c1N` were 90% and greater than 500 ppm.
Regarding `N#Cc1ccc(C(=O)c2c(Cl)cc(Cn3nnc(C(N)=O)c3N)cc2Cl)cc1`, the Reduction in the assay on Eimeria acervulina and in the assay on Eimeria tenella was 90% in each case.
Take `NC(=O)c1nnn(Cc2cc(Cl)cc(Cl)c2)c1N`: the MED with Eimeria acervulina and in the assay on Eimeria tenella was greater than 125 ppm in each case.
With `NC(=O)c1nnn(Cc2cc(Cl)c(C(=O)c3ccc(C(Cl)=C(Cl)Cl)cc3)c(Cl)c2)c1N`, the figures for the Reduction with Eimeria acervulina and in the assay on Eimeria tenella were 90% and 80%, respectively.
On the same counts, the results for `NC(=O)c1nnn(Cc2ccc(Cl)c(Cl)c2)c1N` are 80% and 80%.
With `NC(=O)c1nnn(Cc2cc(Cl)c(C(=O)c3ccc(Cl)c(Cl)c3)c(Cl)c2)c1N`, the Reduction in the assay with Eimeria acervulina and in the assay with Eimeria tenella was 90% in each case.
`NC(=O)c1nnn(Cc2ccc(C(=O)c3ccc(Cl)cc3Cl)c(Cl)c2)c1N` gave an MED in the assay with Eimeria acervulina greater than 250 ppm. The same molecule registered a Reduction in the assay on Eimeria tenella of 90%.
Turning to `NC(=O)c1nnn(Cc2ccc(Cl)c(C(=O)c3ccc(Cl)cc3)c2)c1N`, the Reduction with Eimeria acervulina and with Eimeria tenella was 90% each time.
For `NC(=O)c1nnn(Cc2cc(Cl)c(C(=O)c3ccccc3)c(Cl)c2)c1N`, the Reduction in the assay with Eimeria acervulina and with Eimeria tenella was 90% in each case.
In turn, `NC(=O)c1nnn(Cc2ccc(C(=O)c3ccc(Cl)cc3)cc2)c1N` displayed a Minimum active dose in the assay with Eimeria acervulina greater than 500 ppm. For the same molecule, in the assay on Eimeria tenella, the MED was greater than 500 ppm.
`NC(=O)c1nnn(Cc2cc(F)c(C(=O)c3ccc(Cl)cc3)c(Cl)c2)c1N`: the Reduction in the assay with Eimeria acervulina and in the assay with Eimeria tenella was 90% in each case.
For `NC(=O)c1nnn(Cc2ccc(Cl)cc2)c1N`, the Reduction in the assay on Eimeria acervulina is recorded as 80%. This molecule also came in with an MED with Eimeria tenella greater than 1000 ppm.
As to `NC(=O)c1nnn(Cc2cc(Cl)c(C(=O)c3ccc(I)cc3)c(Cl)c2)c1N`, the Reduction is given as 90% in the assay on Eimeria acervulina and greater than 99% in the assay on Eimeria tenella.
In the case of `COC(=O)c1ccc(C(=O)c2c(Cl)cc(Cn3nnc(C(N)=O)c3N)cc2Cl)cc1`, the MED with Eimeria acervulina and with Eimeria tenella was greater than 250 ppm throughout.
Regarding `NC(=O)c1nnn(Cc2cc(Cl)c(C(=O)c3ccc(Cl)cc3)c(Br)c2)c1N`, the Reduction with Eimeria acervulina and in the assay on Eimeria tenella was 90% each time.
In the assay on Eimeria acervulina, `NC(=O)c1nnn(Cc2ccc(C(=O)c3c(Cl)cc(Cl)cc3Cl)cc2)c1N` showed a Reduction of 90%. In the assay on Eimeria tenella, this molecule had an MED greater than 250 ppm.
Consider `NC(=O)c1nnn(Cc2ccccc2)c1N`, for which, in the assay listed under Gallus gallus [1], the Reduction entry was “inactive”.
In the case of `CCCc1ncc(C[n+]2ccccc2C)c(N)n1.Cl.[Cl-]` [AMPROLIUM], the Reduction was found to be 7% in the assay listed under Gallus gallus [2]; 80% with Eimeria acervulina; 18% in the assay listed under Gallus gallus [3]; 100% in the assay listed under Gallus gallus [4]; 0% in the assay filed under Gallus gallus [5]; 0% in the assay listed under Gallus gallus [6]. The Reduction in the assay on Eimeria tenella is recorded as 80%; in the assay filed under Gallus gallus [7], 79%; in the assay filed under Gallus gallus [8], 36%.
As for `Nc1ncnc2c1ncn2Cc1c(F)cccc1Cl` [ARPRINOCID], the Reduction with Eimeria acervulina and in the assay on Eimeria tenella was 80% in each case.
For `CC[C@@H](C(=O)[C@@H](C)[C@@H](O)[C@H](C)CCc1ccc(C)c(O)c1C(=O)O)[C@H]1O[C@](CC)([C@H]2CC[C@](O)(CC)[C@H](C)O2)C[C@@H]1C` [LASALOCID], the Reduction in the assay listed under Gallus gallus [9] is listed as 16%; in the assay listed under Gallus gallus [10], 100%; in the assay filed under Gallus gallus [11] it was 100%; in the assay listed under Gallus gallus [12], 74%; in the assay listed under Gallus gallus [13], 100%; in the assay on Eimeria acervulina, 80%. Besides, the Reduction is 100% in the assay filed under Gallus gallus [14], 34% in the assay filed under Gallus gallus [15] and 80% with Eimeria tenella.
For `Cc1cc(C)nc(O)n1.O=C(Nc1ccc([N+](=O)[O-])cc1)Nc1ccc([N+](=O)[O-])cc1` [NICARBAZIN], the Reduction in the assay listed under Gallus gallus [2] came out at 0%; with Eimeria acervulina, 80%; in the assay filed under Gallus gallus [3], 34%; in the assay filed under Gallus gallus [4] it was 100%; in the assay filed under Gallus gallus [5], 0%; in the assay filed under Gallus gallus [6], 21%. Also, the Reduction turned out to be 80% in the assay on Eimeria tenella, 100% in the assay filed under Gallus gallus [7] and 100% in the assay listed under Gallus gallus [8].
As for `N=C(N/N=C/c1ccc(Cl)cc1)N/N=C/c1ccc(Cl)cc1` [ROBENIDINE], the Reduction in the assay filed under Gallus gallus [16] is listed as 0%; in the assay filed under Gallus gallus [17], 99.9%; in the assay listed under Gallus gallus [18] it was 54%; in the assay listed under Gallus gallus [19], 21%; in the assay listed under Gallus gallus [20], 0%; in the assay listed under Gallus gallus [21], 100%. Moreover, the Reduction in the assay with Eimeria acervulina came out at 80%; in the assay with Eimeria tenella it was 80%; in the assay listed under Gallus gallus [22], 100%.
Consider `CC[C@@H](C(=O)[C@@H](C)[C@@H](O)[C@H](C)[C@@H]1O[C@@H]([C@@H](CC)C(=O)O)CC[C@@H]1C)[C@H]1O[C@]2(C=C[C@@H](O)[C@]3(CC[C@@](C)([C@H]4CC[C@](O)(CC)[C@H](C)O4)O3)O2)[C@H](C)C[C@@H]1C` [SALINOMYCIN], for which the Reduction was 91% in the assay listed under Gallus gallus [23]; 62% in the assay filed under Gallus gallus [24]; 0% in the assay filed under Gallus gallus [25]; 0% in the assay filed under Gallus gallus [26]; 85% in the assay with Eimeria tenella; 74% in the assay filed under Gallus gallus [27].
